The source made the active and inactive calls.
Key:
Proteus mirabilis = test: Antibacterial activity against Proteus mirabilis CECT170 up to 40 ug/mL by broth microdilution method; assay type: functional, organism-based
In short: (§1)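 Compounds are dissolved in DMSO. The minimal inhibitory concentration is estimated by broth microdilution.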

Priestia megaterium = test: Antibacterial activity against Bacillus megaterium CECT 44 up to 40 ug/mL by broth microdilution method; assay type: functional, organism-based; in short: as §1
Enterococcus faecalis = test: Antibacterial activity against Enterococcus faecalis CECT 795 up to 40 ug/mL by broth microdilution method; assay type: functional, organism-based; in short: as §1
Escherichia coli = test: Antibacterial activity against Escherichia coli CECT 99 up to 40 ug/mL by broth microdilution method; assay type: functional, organism-based; in short: as §1
[1] = tested on: Staphylococcus epidermidis; test: Antibacterial activity against Staphylococcus epidermidis CECT 232 up to 40 ug/mL by broth microdilution method; assay type: functional, organism-based; in short: as §1
Vero = test: Cytotoxicity against african green monkey Vero cells after 48 hrs by MTT assay; assay type: cell-based; conditions: Chlorocebus sabaeus
In short: (§2)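 Monolayers are cultured in DMEM with 5% fetal calf serum and 1% penicillin-streptomycin at 37 °C, 5% CO2 and 90% humidity. Exponentially growing cells (2 × 10^4 cells/well) are exposed to a range of compound concentrations for 48 h at 37 °C. Viability is read by colorimetric MTT reduction.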

Bacillus subtilis = test: Antibacterial activity against Bacillus subtilis CECT 39 up to 40 ug/mL by broth microdilution method; assay type: functional, organism-based; in short: as §1
Bacillus cereus = test: Antibacterial activity against Bacillus cereus CECT 496 up to 40 ug/mL by broth microdilution method; assay type: functional, organism-based; in short: as §1
Candida albicans = test: Antifungal activity against Candida albicans UBC1 up to 40 ug/mL by broth microdilution method; assay type: functional, organism-based
In short: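 The yeast is grown on Sabouraud agar at 37 °C. Compounds are dissolved in DMSO, and the minimal inhibitory concentration is estimated by broth microdilution.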

[2] = tested on: Mycolicibacterium smegmatis; test: Antibacterial activity against Mycobacterium smegmatis CECT 3032 up to 40 ug/mL by broth microdilution method; assay type: functional, organism-based; in short: as §1
[3] = tested on: Staphylococcus saprophyticus; test: Antibacterial activity against Staphylococcus saprophyticus CECT 235 up to 40 ug/mL by broth microdilution method; assay type: functional, organism-based; in short: as §1
HEp-2 = test: Cytotoxicity against human Hep2 cells after 48 hrs by MTT assay; assay type: functional, cell-based; conditions: HEp-2, 48 h; in short: as §2
HeLa = test: Cytotoxicity against human HeLa cells after 48 hrs by MTT assay; assay type: functional, cell-based; in short: as §2
Pseudomonas aeruginosa = test: Antibacterial activity against Pseudomonas aeruginosa AK 958 up to 40 ug/mL by broth microdilution method; assay type: functional, organism-based; in short: as §1
Staphylococcus aureus = test: Antibacterial activity against Staphylococcus aureus ATCC 6538 up to 40 ug/mL by broth microdilution method; assay type: functional, organism-based; in short: as §1
Salmonella = test: Antibacterial activity against Salmonella sp. CECT 456 up to 40 ug/mL by broth microdilution method; assay type: functional, organism-based; in short: as §1
Bacillus pumilus = test: Antibacterial activity against Bacillus pumilus CECT 29 up to 40 ug/mL by broth microdilution method; assay type: functional, organism-based; in short: as §1

C=C(C)[C@@H]1CC[C@]2(CO)CC[C@]3(C)[C@H](CC[C@@H]4[C@@]5(C)CC[C@H](OC(=O)/C=C/c6ccc(O)c(O)c6)C(C)(C)[C@@H]5CC[C@]43C)[C@@H]12
inactive: Activity (Proteus mirabilis) | Activity (Priestia megaterium) | Activity (Enterococcus faecalis) | Activity (Escherichia coli) | Activity [1] | Activity (Bacillus subtilis) | Activity (Bacillus cereus) | Activity (Candida albicans) | Activity [2] | Activity [3] | Activity (Pseudomonas aeruginosa) | Activity (Staphylococcus aureus) | Activity (Salmonella) | Activity (Bacillus pumilus)
> 10 µg/mL: IC50 (Vero) | IC50 (HEp-2) | IC50 (HeLa)

C=C(C)[C@@H]1CC[C@]2(CO)CC[C@]3(C)[C@H](CC[C@@H]4[C@@]5(C)CCC(=O)C(C)(C)[C@@H]5CC[C@]43C)[C@@H]12 [BETULONE]
inactive: Activity (Proteus mirabilis) | Activity (Priestia megaterium) | Activity (Enterococcus faecalis) | Activity (Escherichia coli) | Activity [1] | Activity (Bacillus subtilis) | Activity (Bacillus cereus) | Activity (Candida albicans) | Activity [2] | Activity [3] | Activity (Pseudomonas aeruginosa) | Activity (Staphylococcus aureus) | Activity (Salmonella) | Activity (Bacillus pumilus)
> 10 µg/mL: IC50 (Vero) | IC50 (HEp-2) | IC50 (HeLa)

C=C(C)[C@@H]1CC[C@]2(C)CC[C@]3(C)[C@@H](CC[C@@H]4[C@@]5(C)[C@@H](O)C[C@H](O)C(C)(C)[C@@H]5CC[C@]43C)[C@@H]12 [GLOCHIDIOL]
inactive: Activity (Proteus mirabilis) | Activity (Priestia megaterium) | Activity (Enterococcus faecalis) | Activity (Escherichia coli) | Activity [1] | Activity (Bacillus subtilis) | Activity (Bacillus cereus) | Activity (Candida albicans) | Activity [2] | Activity [3] | Activity (Pseudomonas aeruginosa) | Activity (Staphylococcus aureus) | Activity (Salmonella) | Activity (Bacillus pumilus)
> 10 µg/mL: IC50 (Vero) | IC50 (HEp-2) | IC50 (HeLa)

C=C(C)[C@@H]1CC[C@]2(C(=O)O)CC[C@]3(C)[C@H](CC[C@@H]4[C@@]5(C)CC[C@@H](O)C(C)(C)[C@@H]5CC[C@]43C)[C@@H]12 [EPIBETULINIC ACID]
> 10 µg/mL: IC50 (Vero)
3.1 µg/mL: IC50 (HEp-2)
2.1 µg/mL: IC50 (HeLa)
inactive: Activity (Proteus mirabilis) | Activity (Priestia megaterium) | Activity (Enterococcus faecalis) | Activity (Escherichia coli) | Activity [1] | Activity (Bacillus subtilis) | Activity (Bacillus cereus) | Activity (Candida albicans) | Activity [2] | Activity [3] | Activity (Pseudomonas aeruginosa) | Activity (Staphylococcus aureus) | Activity (Salmonella) | Activity (Bacillus pumilus)

C=C(C)[C@@H]1CC[C@@]2(C)[C@H]1[C@@H]1CC[C@@H]3[C@@]4(C)CCC(=O)C(C)(C)[C@@H]4[C@H](O)C[C@@]3(C)[C@]1(C)C[C@@H]2O [RESINONE]
> 10 µg/mL: IC50 (Vero) | IC50 (HEp-2) | IC50 (HeLa)
inactive: Activity (Proteus mirabilis) | Activity (Priestia megaterium) | Activity (Enterococcus faecalis) | Activity (Escherichia coli) | Activity [1] | Activity (Bacillus subtilis) | Activity (Bacillus cereus) | Activity (Candida albicans) | Activity [2] | Activity [3] | Activity (Pseudomonas aeruginosa) | Activity (Staphylococcus aureus) | Activity (Salmonella) | Activity (Bacillus pumilus)

C=C(C)[C@@H]1CC[C@]2(CO)CC[C@]3(C)[C@H](CC[C@@H]4[C@@]5(C)CC[C@@H](O)C(C)(C)[C@@H]5CC[C@]43C)[C@@H]12 [3-EPI-BETULIN]
inactive: Activity (Proteus mirabilis) | Activity (Priestia megaterium) | Activity (Enterococcus faecalis) | Activity (Escherichia coli) | Activity [1] | Activity (Bacillus subtilis) | Activity (Bacillus cereus) | Activity (Candida albicans) | Activity [2] | Activity [3] | Activity (Pseudomonas aeruginosa) | Activity (Staphylococcus aureus) | Activity (Salmonella) | Activity (Bacillus pumilus)
> 10 µg/mL: IC50 (Vero) | IC50 (HEp-2) | IC50 (HeLa)

C=C(C)[C@@H]1CC[C@]2(C)CC[C@]3(C)[C@H](CC[C@@H]4[C@@]5(C)CCC(=O)C(C)(C)[C@@H]5CC[C@]43C)[C@@H]12 [LUPENONE]
inactive: Activity (Proteus mirabilis) | Activity (Priestia megaterium) | Activity (Enterococcus faecalis) | Activity (Escherichia coli) | Activity [1] | Activity (Bacillus subtilis) | Activity (Bacillus cereus) | Activity (Candida albicans) | Activity [2] | Activity [3] | Activity (Pseudomonas aeruginosa) | Activity (Staphylococcus aureus) | Activity (Salmonella) | Activity (Bacillus pumilus)
> 10 µg/mL: IC50 (Vero) | IC50 (HEp-2) | IC50 (HeLa)

C=C(CO)[C@@H]1CC[C@]2(CO)CC[C@]3(C)[C@@H](CC[C@@H]4[C@@]5(C)CCC(=O)C(C)(C)[C@@H]5CC[C@]43C)[C@@H]12
inactive: Activity (Proteus mirabilis) | Activity (Priestia megaterium) | Activity (Enterococcus faecalis) | Activity (Escherichia coli) | Activity [1] | Activity (Bacillus subtilis) | Activity (Bacillus cereus) | Activity (Candida albicans) | Activity [2] | Activity [3] | Activity (Pseudomonas aeruginosa) | Activity (Staphylococcus aureus) | Activity (Salmonella) | Activity (Bacillus pumilus)
> 10 µg/mL: IC50 (Vero)
7.1 µg/mL: IC50 (HEp-2)
4 µg/mL: IC50 (HeLa)

C=C(C)[C@@H]1CC[C@]2(C)CC[C@]3(C)[C@@H](CC[C@@H]4[C@@]5(C)C=CC(=O)C(C)(C)[C@@H]5CC[C@]43C)[C@@H]12 [GLOCHIDONE]
> 10 µg/mL: IC50 (Vero) | IC50 (HEp-2) | IC50 (HeLa)
inactive: Activity (Proteus mirabilis) | Activity (Priestia megaterium) | Activity (Enterococcus faecalis) | Activity (Escherichia coli) | Activity [1] | Activity (Bacillus subtilis) | Activity (Bacillus cereus) | Activity (Candida albicans) | Activity [2] | Activity [3] | Activity (Pseudomonas aeruginosa) | Activity (Staphylococcus aureus) | Activity (Salmonella) | Activity (Bacillus pumilus)

C=C(C)[C@@H]1CC[C@]2(C)CC[C@]3(C)[C@H](CC[C@@H]4[C@@]5(C)CC[C@H](O)C(C)(C)[C@@H]5CC[C@]43C)[C@@H]12 [LUPEOL]
> 10 µg/mL: IC50 (Vero) | IC50 (HEp-2) | IC50 (HeLa)
inactive: Activity (Proteus mirabilis) | Activity (Priestia megaterium) | Activity (Enterococcus faecalis) | Activity (Escherichia coli) | Activity [1] | Activity (Bacillus subtilis) | Activity (Bacillus cereus) | Activity (Candida albicans) | Activity [2] | Activity [3] | Activity (Pseudomonas aeruginosa) | Activity (Staphylococcus aureus) | Activity (Salmonella) | Activity (Bacillus pumilus)

From ChEMBL document CHEMBL1158804, “Lupane triterpenoids from Maytenus species” (J Nat Prod, 2005)
